As a reminder, the IC50 is the point on the concentration scale where inhibition reaches its midpoint. A high value points to lower potency. The term Solubility denotes the concentration that dissolves in the medium under given conditions. A higher Solubility goes with a readily soluble substance.

Experimental findings from ChEMBL document CHEMBL1135653, “Novel apoptosis-inducing trans-platinum piperidine derivatives: synthesis and biological characterization” (J Med Chem, 2002) are described below.

Data set [1] is described as follows: In vitro growth inhibition against C-26 cells incubated for 4 hr using cytotoxicity assay. The class given is functional, cell-based, Mus musculus. In outline:
(§1)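 Methylene blue staining assay. Exponentially growing cells plated, incubated 24 h, then drugs added at various concentrations (saline for controls), four wells per variant. Drug exposure 4, 24 or 72 h, then washed and grown in fresh medium to 72 h total. Cells fixed in 2.5% glutaraldehyde, stained with 1% MB in 0.1 M borate pH 8.5, dye extracted with 0.1 N HCl at 37 °C, OD read at 620 nm. IC50 given as mean ± SD from at least two experiments.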

Data set [2] in a line: In vitro growth inhibition against C-26 cells incubated for 72 hr using cytotoxicity assay. The class given is functional, cell-based, Mus musculus. An outline of the steps:
as §1

The nature of data set [3]: Solubility was determined in DDW(double distilled water) at 37 degrees Centigrade. The class given is physicochemical. The settings on record: buffer.
For data set [4], the system named is OV-1063. The experiment in a line: In vitro growth inhibition against OV-1063 cells incubated for 72 hr using cytotoxicity assay. The class given is functional, cell-based, Homo sapiens. In outline:
as §1

Data set [5] in a line: In vitro growth inhibition against C-26 cells incubated for 24 hr using cytotoxicity assay. The class given is functional, cell-based, Mus musculus. An outline of the steps:
as §1

Data set [6] has as its system OV-1063. In words: In vitro growth inhibition against OV-1063 cells incubated for 4 hr using cytotoxicity assay. The class given is functional, cell-based, Homo sapiens. In outline: as §1
The test system of data set [7] is OV-1063. The experiment in a line: In vitro growth inhibition against OV-1063 cells incubated for 24 hr using cytotoxicity assay. The class given is functional, cell-based, Homo sapiens. In outline:
as §1

Several values for one entry are separate records, joined by “and”; a condition that tells them apart may be missing. Equal values may be shown once.

On to CISPLATIN, for which the IC50 in data set [1] turned out to be 1.5 µM; in data set [2], 0.2 µM; in the data set on OV-1063 [4] it was 0.5 µM; in data set [5], 0.6 µM; with OV-1063 [6], 2 µM; in the data set on OV-1063 [7], 0.7 µM. For the same substance, the Solubility in data set [3] stood at 2100 µg/mL.

With TRANSPLATIN, the IC50 was 64 µM in data set [1]; 41 µM in data set [2]; 52 µM in the data set with OV-1063 [4]; 46 µM in data set [5]; 81 µM in the data set on OV-1063 [6]; 73 µM in the data set with OV-1063 [7]. For the same substance, the Solubility in data set [3] came to 240 µg/mL.

As to cis-[ptcl2(NH3)(4-pic)], the half-inhibitory concentration (IC50) was 12 µM and 5.1 µM in data set [1]; 11 µM and 3.7 µM in data set [2]; 14 µM and 4 µM in the data set with OV-1063 [4]; 11 µM and 4.7 µM in data set [5]; 18 µM and 6 µM in the data set on OV-1063 [6]; 16 µM and 5.1 µM in the data set on OV-1063 [7].

On to trans-[ptcl2(4-pic)(pip)], for which the IC50 in data set [1] was 4.5 µM; in data set [2], 1.75 µM; in the data set on OV-1063 [4], 4.5 µM; in data set [5], 2.5 µM; with OV-1063 [6], 6.5 µM; with OV-1063 [7] it was 6 µM. Moreover, the Solubility in data set [3] was determined as 30 µg/mL.

With trans-[ptcl2(4-pic)(pz)] HCl, the IC50 in data set [1] worked out at 5.5 µM; in data set [2], 3.5 µM; in the data set on OV-1063 [4], 5.1 µM; in data set [5] it was 4.5 µM; in the data set with OV-1063 [6], 7.4 µM; in the data set with OV-1063 [7], 6 µM. This substance also came in with a Solubility in data set [3] of 7500 µg/mL.
